Data as given in ChEMBL document CHEMBL1955763, “Antimicrobial activity of sulfonamides containing 5-chloro-2-hydroxybenzaldehyde and 5-chloro-2-hydroxybenzoic acid scaffold” (Eur J Med Chem, 2012).
Converted amounts (≈) assume the structure as drawn.

Legend:
Assay type in all cases: functional
Trichosporon asahii = assay: Antifungal activity against Trichosporon asahii 1188 after 24 hrs by broth microdilution method; conditions: Trichosporon asahii, 1188, 24 h
Procedure, shortened: (§1)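 Microdilution broth per CLSI M27-A3 (yeasts) or M38-A2 (moulds) in RPMI 1640 with glutamine, buffered to pH 7.0 with 0.165 mol MOPS. Compounds were in DMSO. Final inoculum was 5 × 10³ ± 0.2 CFU/mL. Other conditions matched the antibacterial assay, with MIC as IC₉₀ read visually and at 540 nm. Determined twice, in duplicate.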

Aspergillus fumigatus = assay: Antifungal activity against Aspergillus fumigatus 231 after 24 hrs by broth microdilution method; conditions: Aspergillus fumigatus, 231, 24 h; procedure, shortened: as §1
Lichtheimia corymbifera = assay: Antifungal activity against Absidia corymbifera 272 after 24 hrs by broth microdilution method; conditions: Lichtheimia corymbifera, 272, 24 h; procedure, shortened: as §1
[1] = system: Trichophyton mentagrophytes; assay: Antifungal activity against Trichophyton mentagrophytes 445 after 24 hrs by broth microdilution method; conditions: Trichophyton mentagrophytes, 445, 24 h
[2] = system: Mycobacterium tuberculosis; assay: Antimycobacterial activity against Mycobacterium tuberculosis H37Rv 331/88 after 14 days; conditions: H37Rv 331/88, 336 h
[3] = system: Mycobacterium tuberculosis; assay: Antimycobacterial activity against Mycobacterium tuberculosis H37Rv 331/88 after 21 days; conditions: H37Rv 331/88, 504 h
Procedure, shortened: (§2)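 Micromethod in Sula semisynthetic medium, with compounds added as DMSO solutions over a two-fold series from 1000 down to 1. Inoculum for M. avium 330/88 was a 10⁻⁵ dilution. Plates were incubated at 37 °C and MIC was read after 14 and 21 days.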

Mycobacterium avium [4] = assay: Antimycobacterial activity against isoniazid-, rifampicin-, ofloxacin-, ethambutol-resistant Mycobacterium avium 330/88 after 14 days; conditions: 330/88, 336 h; procedure, shortened: as §2
Mycobacterium avium [5] = assay: Antimycobacterial activity against isoniazid-, rifampicin-, ofloxacin-, ethambutol-resistant Mycobacterium avium 330/88 after 21 days; conditions: 330/88, 504 h; procedure, shortened: as §2
Mycobacterium kansasii [6] = assay: Antimycobacterial activity against Mycobacterium kansasii 235/80 after 7 days; conditions: 235/80, 168 h
Procedure, shortened: (§3)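 Micromethod MIC in Sula semisynthetic medium, with compounds added as DMSO solutions at […]. Incubation at 37 °C. Inocula: M. kansasii 235/80 at dilution 10⁻⁴, clinical isolate 6509/96 at 10⁻⁵.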

Mycobacterium kansasii [7] = assay: Antimycobacterial activity against Mycobacterium kansasii 235/80 after 14 days; conditions: 235/80, 336 h; procedure, shortened: as §3
Mycobacterium kansasii [8] = assay: Antimycobacterial activity against Mycobacterium kansasii 235/80 after 21 days; conditions: 235/80, 504 h; procedure, shortened: as §3
Mycobacterium kansasii [9] = assay: Antimycobacterial activity against Mycobacterium kansasii 6509/96 after 7 days; conditions: 6509/96, 168 h; procedure, shortened: as §3
Mycobacterium kansasii [10] = assay: Antimycobacterial activity against Mycobacterium kansasii 6509/96 after 14 days; conditions: 6509/96, 336 h; procedure, shortened: as §3
Mycobacterium kansasii [11] = assay: Antimycobacterial activity against Mycobacterium kansasii 6509/96 after 21 days; conditions: 6509/96, 504 h; procedure, shortened: as §3
Staphylococcus aureus [12] = assay: Antibacterial activity against Staphylococcus aureus CCM 4516/08 after 24 hrs by broth microdilution method; conditions: CCM 4516/08, 24 h
Procedure, shortened: (§4)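 Microdilution broth method modified from M07-A07, in Mueller-Hinton broth at pH 7.4 (±0.2). Compounds were dissolved in DMSO. Inoculum was made in sterile water to 0.5 McFarland (1.5 × 10⁸ CFU/mL). MIC was taken as IC₉₀, meaning ≥90% growth reduction versus the drug-free control. Growth was read visually and by absorbance at 540 nm.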

Staphylococcus aureus [13] = assay: Antibacterial activity against Staphylococcus aureus CCM 4516/08 after 48 hrs by broth microdilution method; conditions: CCM 4516/08, 48 h
Procedure, shortened: (§5)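 Broth microdilution modified from standard M07-A07 in Mueller-Hinton broth at pH 7.4 (±0.2). Compounds were dissolved in DMSO. Inoculum in sterile water was adjusted to 0.5 McFarland (1.5 × 10⁸ CFU/mL). MIC was taken as IC₉₀, i.e. ≥90% growth reduction versus control, read visually and spectrophotometrically at 540 nm.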

Staphylococcus aureus [14] = assay: Antibacterial activity against methicillin-resistant Staphylococcus aureus H 5996/08 after 24 hrs by broth microdilution method; conditions: H 5996/08, 24 h; procedure, shortened: as §4
Staphylococcus aureus [15] = assay: Antibacterial activity against methicillin-resistant Staphylococcus aureus H 5996/08 after 48 hrs by broth microdilution method; conditions: H 5996/08, 48 h; procedure, shortened: as §4
[16] = system: Staphylococcus epidermidis; assay: Antibacterial activity against methicillin-resistant Staphylococcus epidermidis H 6966/08 after 24 hrs by broth microdilution method; conditions: H 6966/08, 24 h; procedure, shortened: as §4
[17] = system: Staphylococcus epidermidis; assay: Antibacterial activity against methicillin-resistant Staphylococcus epidermidis H 6966/08 after 48 hrs by broth microdilution method; conditions: H 6966/08, 48 h; procedure, shortened: as §4
Candida albicans = assay: Antifungal activity against Candida albicans ATCC 44857 after 24 hrs by broth microdilution method; conditions: ATCC 44857, 24 h; procedure, shortened: as §1
Candida tropicalis = assay: Antifungal activity against Candida tropicalis 156 after 24 hrs by broth microdilution method; conditions: Candida tropicalis, 156, 24 h; procedure, shortened: as §1
Nakaseomyces glabratus = assay: Antifungal activity against Candida glabrata 20/I after 24 hrs by broth microdilution method; procedure, shortened: as §1
Pichia kudriavzevii = assay: Antifungal activity against Candida krusei E58 after 24 hrs by broth microdilution method; conditions: E58, 24 h; procedure, shortened: as §1
Escherichia coli = assay: Antibacterial activity against Escherichia coli CCM 4517 after 24 hrs by broth microdilution method; conditions: CCM 4517, 24 h; procedure, shortened: as §5

Row | SMILES | MIC (Trichosporon asahii) | MIC (Aspergillus fumigatus) | MIC (Lichtheimia corymbifera) | MIC [1] | MIC [2] | MIC [3] | MIC (Mycobacterium avium [4]) | MIC (Mycobacterium avium [5]) | MIC (Mycobacterium kansasii [6]) | MIC (Mycobacterium kansasii [7]) | MIC (Mycobacterium kansasii [8]) | MIC (Mycobacterium kansasii [9]) | MIC (Mycobacterium kansasii [10]) | MIC (Mycobacterium kansasii [11]) | MIC (Staphylococcus aureus [12]) | MIC (Staphylococcus aureus [13]) | MIC (Staphylococcus aureus [14]) | MIC (Staphylococcus aureus [15]) | MIC [16] | MIC [17] | other results
1 | Cc1cc(NS(=O)(=O)c2ccc(/N=C/c3cccc(Cl)c3)cc2)no1 | 500 µM (≈ 188 µg/mL) | 500 µM (≈ 188 µg/mL) | 500 µM (≈ 188 µg/mL) | 500 µM (≈ 188 µg/mL) | 62.5 µM (≈ 23.5 µg/mL) | 125 µM (≈ 47 µg/mL) | 32 µM (≈ 12 µg/mL) | 62.5 µM (≈ 23.5 µg/mL) | 4 µM (≈ 1.5 µg/mL) | 8 µM (≈ 3.01 µg/mL) | 8 µM (≈ 3.01 µg/mL) | 4 µM (≈ 1.5 µg/mL) | 4 µM (≈ 1.5 µg/mL) | 4 µM (≈ 1.5 µg/mL) | 31.2 µM (≈ 11.7 µg/mL) | 62.5 µM (≈ 23.5 µg/mL) | 31.2 µM (≈ 11.7 µg/mL) | 62.5 µM (≈ 23.5 µg/mL) | > 500 µM | > 500 µM | MIC (Candida albicans): 500 µM (≈ 188 µg/mL); MIC (Candida tropicalis): 500 µM (≈ 188 µg/mL); MIC (Nakaseomyces glabratus): 500 µM (≈ 188 µg/mL); MIC (Pichia kudriavzevii): 500 µM (≈ 188 µg/mL)
2 | Cc1cc(NS(=O)(=O)c2ccc(NC(=O)c3cc(Cl)ccc3O)cc2)no1 | 500 µM (≈ 204 µg/mL) | 500 µM (≈ 204 µg/mL) | 500 µM (≈ 204 µg/mL) | 500 µM (≈ 204 µg/mL) | 125 µM (≈ 51 µg/mL) | 250 µM (≈ 102 µg/mL) | 62.5 µM (≈ 25.5 µg/mL) | 125 µM (≈ 51 µg/mL) | 8 µM (≈ 3.26 µg/mL) | 16 µM (≈ 6.53 µg/mL) | 16 µM (≈ 6.53 µg/mL) | 8 µM (≈ 3.26 µg/mL) | 8 µM (≈ 3.26 µg/mL) | 8 µM (≈ 3.26 µg/mL) | 125 µM (≈ 51 µg/mL) | 125 µM (≈ 51 µg/mL) | 15.6 µM (≈ 6.37 µg/mL) | 31.2 µM (≈ 12.7 µg/mL) | > 500 µM | > 500 µM | MIC (Escherichia coli): 250 µM (≈ 102 µg/mL); MIC (Candida albicans): 500 µM (≈ 204 µg/mL); MIC (Candida tropicalis): 500 µM (≈ 204 µg/mL); MIC (Nakaseomyces glabratus): 500 µM (≈ 204 µg/mL); MIC (Pichia kudriavzevii): 500 µM (≈ 204 µg/mL)
3 | Cc1cc(NS(=O)(=O)c2ccc(NC(=O)c3cccc(Cl)c3)cc2)no1 | 500 µM (≈ 196 µg/mL) | 500 µM (≈ 196 µg/mL) | 500 µM (≈ 196 µg/mL) | 500 µM (≈ 196 µg/mL) | 500 µM (≈ 196 µg/mL) | 500 µM (≈ 196 µg/mL) | 500 µM (≈ 196 µg/mL) | 500 µM (≈ 196 µg/mL) | 2 µM (≈ 0.784 µg/mL) | 8 µM (≈ 3.13 µg/mL) | 8 µM (≈ 3.13 µg/mL) | 8 µM (≈ 3.13 µg/mL) | 8 µM (≈ 3.13 µg/mL) | 8 µM (≈ 3.13 µg/mL) | > 500 µM | > 500 µM | > 500 µM | > 500 µM | > 500 µM | > 500 µM | MIC (Candida albicans): 500 µM (≈ 196 µg/mL); MIC (Candida tropicalis): 500 µM (≈ 196 µg/mL); MIC (Nakaseomyces glabratus): 500 µM (≈ 196 µg/mL); MIC (Pichia kudriavzevii): 500 µM (≈ 196 µg/mL)
